# Experiments:
# Cavia porcellus = organism: Cavia porcellus; assay: In vitro increase in contractile force of the guine pig atrium.; format: functional, organism-based; conditions: Cardiac atrium
# Method in brief: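 Left atria from male guinea pigs (300-500 g) in organ baths of bicarbonate salt solution with glucose and sucrose, 95% O2/5% CO2, 32 °C, 500 mg resting tension. Field-stimulated at 1 Hz (1 ms, twice threshold voltage). After 60 min equilibration, cumulative concentrations added, each held until maximal response or arrhythmia. Read-out: maximal increase in contractile force; EC50 from concentration–response curves.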
# [1] = target: Sodium/potassium-transporting ATPase; assay: Binding affinity towards Na+,K+ -ATPase isolated from dog kidney.; format: protein-complex assay, Canis lupus familiaris
# Method in brief: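 Displacement of specific [3H]ouabain binding from the Na+,K+-ATPase receptor, enzyme isolated from dog kidney and purified per Jørgensen. Means of two to three separate experiments in duplicate.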
SMILES,EC50 (Cavia porcellus) [µM],IC50 [1] [µM]
C[C@@H](C/C=N/OCCN(C)C)[C@@]1(C)CCC2C(CC[C@@H]3C[C@@H](O)CC[C@]23C)C1=O (stereo not given in full),3,0.13
CC[C@H](C/C=N/OCCN(C)C)[C@@]1(C)CCC2C(CC[C@@H]3C[C@@H](O)CC[C@]23C)C1=O (stereo not given in full),–,0.8
CCC[C@@H](C/C=N/OCCN)[C@@]1(C)CCC2C(CC[C@@H]3C[C@@H](O)CC[C@]23C)C1=O (stereo not given in full),5.6,0.2
CC[C@@H](C/C=N/OCCN)[C@@]1(C)CCC2C(CC[C@H]3C[C@@H](O)CC[C@]23C)C1=O (stereo not given in full),–,0.16
CC[C@@H](C/C=N/OCCN(C)C)[C@@]1(C)CCC2C(CC[C@H]3C[C@@H](O)CC[C@]23C)C1=O (stereo not given in full),–,0.25
CC[C@@H](C/C=N/OCCN(C)C)[C@@]1(C)CCC2C(CC[C@@H]3C[C@@H](O)CC[C@]23C)C1=O (stereo not given in full),2,0.1
CC[C@@H](C/C=N/OCCN)[C@@]1(C)CCC2C(CC[C@@H]3C[C@@H](O)CC[C@]23C)C1=O (stereo not given in full),1.5,0.04
CC[C@H](/C=N/OCCN(C)C)[C@@]1(C)CCC2C(CC[C@@H]3C[C@@H](O)CC[C@]23C)C1=O (stereo not given in full),–,4
C[C@]12CC[C@H](O)C[C@H]1CC[C@@H]1[C@@H]2CC[C@]2(C)[C@H](C/C=N/OCCCN)CC[C@]12O,–,0.2
C[C@]12CC[C@H](O)C[C@H]1CC[C@@H]1[C@@H]2CC[C@]2(C)[C@H](C/C=N/OCCCCN)CC[C@]12O,–,0.8
C[C@]12CC[C@H](O)C[C@H]1CC[C@@H]1[C@@H]2CC[C@]2(C)[C@H](/C=N/OCCCCN)CC[C@]12O,–,1
C[C@]12CC[C@H](O)C[C@H]1CC[C@@H]1[C@@H]2CC[C@]2(C)[C@H](/C=N/OCCN)CC[C@]12O,–,0.4
CN(C)CCO/N=C/[C@@H]1CC[C@]2(O)[C@@H]3CC[C@@H]4C[C@@H](O)CC[C@]4(C)[C@H]3CC[C@]12C,–,1.6
CN(C)CCO/N=C/C[C@@H]1CC[C@]2(O)[C@@H]3CC[C@@H]4C[C@@H](O)CC[C@]4(C)[C@H]3CC[C@]12C,–,0.25
C[C@]12CC[C@H](O)C[C@H]1CC[C@@H]1[C@@H]2CC[C@]2(C)[C@H](C/C=N/OCCN)CC[C@]12O,3.5,0.05
C[C@]12CC[C@H](O)C[C@H]1CC[C@@H]1[C@@H]2CC[C@]2(C)[C@H](/C=N/OCCCN)CC[C@]12O,18,0.4
C[C@@H](C/C=N/OCCN)[C@@]1(C)CCC2C(CC[C@@H]3C[C@@H](O)CC[C@]23C)C1=O (stereo not given in full),–,0.1
CC[C@@H](/C=N/OCCN(C)C)[C@@]1(C)CCC2C(CC[C@H]3C[C@@H](O)CC[C@]23C)C1=O (stereo not given in full),–,0.5
C[C@]12CC[C@H](O)C[C@H]1CC[C@@H]1[C@@H]2CC[C@]2(C)[C@@H](C3=CC(=O)OC3)CC[C@]12O [DIGITOXIGENIN],0.57,–

# — ChEMBL document CHEMBL1134675, “17 alpha-O-(aminoalkyl)oxime derivatives of 3 beta,14 beta-dihydroxy-5 beta-androstane and 3 beta-hydroxy-14-oxoseco-D-5 beta-androstane as inhibitors of Na(+),K(+)-ATPase at the digitalis receptor” (J Med Chem, 2001)
